Assay results: PMC3270411 (Chemistry & biology, 2012)
Like-named read-outs stand apart in the source and are kept apart here.

What was measured:
Format in all cases: cell-based
[1] = tested on: c-Jun phosphorylation (pSer73) in HeLa cells; experiment: LanthaScreen TR-FRET c-Jun phosphorylation assay in HeLa cells; details: read-out: p-c-Jun EC50 (nM) Hela
How it was run: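 HeLa cells stably expressing GFP-c-Jun(1–79), 10,000/well in Opti-MEM with 0.5% charcoal/dextran-treated FBS, 25 mM Hepes pH 7.3, no phenol red; overnight. Pretreated 90 min with compound, then 30 min with 5 ng/ml TNF-α. Lysed in buffer containing 2 nM terbium anti-c-Jun pSer73 antibody; 60 min equilibration at room temperature. TR-FRET: excitation 340 nm, ratio Em 520/Em 490.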

[2] = tested on: c-Jun phosphorylation and Erk, p38, JNK, Akt, Stat, NF-κB and Rsk pathway nodes; experiment: microscopy-based cellular pathway profiling with phospho-specific antibodies; details: phospho-specific antibody microscopy
PKD2 = molecular target: T1, PKD2 (Homo sapiens, UniProt Q9BZL6); experiment: KiNativ cellular kinase profiling; details: for inhibition at 1 µM: A-375, read-out: Percent inhibition of kinase labeling by ATP-biotin; for Percent inhibition of kinase labeling by ATP-biotin: A375 cells, 1 μM, 3 hours, PKD2, labeling site Lys1
T1 sequence (Q9BZL6 1-878): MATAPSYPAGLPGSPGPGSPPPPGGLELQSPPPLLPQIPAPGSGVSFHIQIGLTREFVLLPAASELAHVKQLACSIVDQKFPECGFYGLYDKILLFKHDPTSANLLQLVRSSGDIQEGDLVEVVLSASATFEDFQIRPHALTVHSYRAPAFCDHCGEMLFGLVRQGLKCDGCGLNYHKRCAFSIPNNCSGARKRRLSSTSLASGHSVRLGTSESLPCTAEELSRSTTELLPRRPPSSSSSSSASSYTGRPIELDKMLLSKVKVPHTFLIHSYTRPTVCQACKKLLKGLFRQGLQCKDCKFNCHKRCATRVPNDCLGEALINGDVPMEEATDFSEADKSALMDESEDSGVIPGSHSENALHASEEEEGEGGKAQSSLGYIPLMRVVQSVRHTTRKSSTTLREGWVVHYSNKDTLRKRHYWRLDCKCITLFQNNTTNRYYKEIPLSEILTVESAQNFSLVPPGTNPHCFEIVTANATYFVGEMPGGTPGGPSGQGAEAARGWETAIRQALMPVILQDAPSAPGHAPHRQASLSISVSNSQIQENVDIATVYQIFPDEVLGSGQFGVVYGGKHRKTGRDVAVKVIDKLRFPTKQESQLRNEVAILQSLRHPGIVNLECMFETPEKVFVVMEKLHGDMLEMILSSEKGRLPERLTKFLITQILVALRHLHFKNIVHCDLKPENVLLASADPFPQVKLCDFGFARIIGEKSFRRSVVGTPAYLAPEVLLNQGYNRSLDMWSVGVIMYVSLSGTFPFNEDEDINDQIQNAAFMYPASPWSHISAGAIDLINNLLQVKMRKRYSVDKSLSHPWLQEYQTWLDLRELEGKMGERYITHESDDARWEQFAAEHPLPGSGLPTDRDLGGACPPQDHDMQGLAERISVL

ZC2/TNIK,ZC3/MINK = experiment: KiNativ cellular kinase profiling; details: A375 cells, 1 μM, 3 hours, labeling site Lys2
BRAF = BRAF (Homo sapiens, UniProt P15056); experiment: KiNativ cellular kinase profiling; details: for inhibition at 1 µM: A-375, read-out: Percent inhibition of kinase labeling by ATP-biotin; for Percent inhibition of kinase labeling by ATP-biotin: A375 cells, 1 μM, 3 hours, BRAF, labeling site Lys2
[3] = tested on: ZC1/HGK,ZC2/TNIK, ZC3/MINK; experiment: KiNativ cellular kinase profiling; details: A375 cells, 1 μM, 3 hours, labeling site Lys2
CK1d,CK1e = experiment: KiNativ cellular kinase profiling; details: A375 cells, 1 μM, 3 hours, labeling site Lys2
AurA,AurB,AurC = experiment: KiNativ cellular kinase profiling; details: A375 cells, 1 μM, 3 hours, labeling site ATP Loop
RAF1 = RAF1 (Homo sapiens, UniProt P04049); experiment: KiNativ cellular kinase profiling; details: for inhibition at 1 µM: A-375, read-out: Percent inhibition of kinase labeling by ATP-biotin; for Percent inhibition of kinase labeling by ATP-biotin: A375 cells, 1 μM, 3 hours, RAF1, labeling site Lys2
ROCK1,ROCK2 = experiment: KiNativ cellular kinase profiling; details: A375 cells, 1 μM, 3 hours; ROCK1,ROCK2, labeling site Lys2
MARK2 = MARK2 (Homo sapiens, UniProt Q7KZI7); experiment: KiNativ cellular kinase profiling; details: for inhibition at 1 µM: A-375, read-out: Percent inhibition of kinase labeling by ATP-biotin; for Percent inhibition of kinase labeling by ATP-biotin: A375 cells, 1 μM, 3 hours, MARK2, labeling site Lys1
ROCK1 = ROCK1 (Homo sapiens, UniProt Q13464); experiment: KiNativ cellular kinase profiling; details: for inhibition at 1 µM: A-375, read-out: Percent inhibition of kinase labeling by ATP-biotin; for Percent inhibition of kinase labeling by ATP-biotin: A375 cells, 1 μM, 3 hours, ROCK1, labeling site Other
ZC2/TNIK = ZC2/TNIK (Homo sapiens, UniProt Q9UKE5); experiment: KiNativ cellular kinase profiling; details: for inhibition at 1 µM: A-375, read-out: Percent inhibition of kinase labeling by ATP-biotin; for Percent inhibition of kinase labeling by ATP-biotin: A375 cells, 1 μM, 3 hours, ZC2/TNIK, labeling site Lys1
GSK3A = GSK3A (Homo sapiens, UniProt P49840); experiment: KiNativ cellular kinase profiling; details: for inhibition at 1 µM: A-375, read-out: Percent inhibition of kinase labeling by ATP-biotin; for Percent inhibition of kinase labeling by ATP-biotin: A375 cells, 1 μM, 3 hours, GSK3A, labeling site Lys2
MARK1 = MARK1 (Homo sapiens, UniProt Q9P0L2); experiment: KiNativ cellular kinase profiling; details: for inhibition at 1 µM: A-375, read-out: Percent inhibition of kinase labeling by ATP-biotin; for Percent inhibition of kinase labeling by ATP-biotin: A375 cells, 1 μM, 3 hours, MARK1, labeling site Lys2
AurA = molecular target: T2, AurA (Homo sapiens, UniProt O14965); experiment: KiNativ cellular kinase profiling; details: for inhibition at 1 µM: A-375, read-out: Percent inhibition of kinase labeling by ATP-biotin; for Percent inhibition of kinase labeling by ATP-biotin: A375 cells, 1 μM, 3 hours, AurA, labeling site Lys2
T2 sequence (O14965 1-403): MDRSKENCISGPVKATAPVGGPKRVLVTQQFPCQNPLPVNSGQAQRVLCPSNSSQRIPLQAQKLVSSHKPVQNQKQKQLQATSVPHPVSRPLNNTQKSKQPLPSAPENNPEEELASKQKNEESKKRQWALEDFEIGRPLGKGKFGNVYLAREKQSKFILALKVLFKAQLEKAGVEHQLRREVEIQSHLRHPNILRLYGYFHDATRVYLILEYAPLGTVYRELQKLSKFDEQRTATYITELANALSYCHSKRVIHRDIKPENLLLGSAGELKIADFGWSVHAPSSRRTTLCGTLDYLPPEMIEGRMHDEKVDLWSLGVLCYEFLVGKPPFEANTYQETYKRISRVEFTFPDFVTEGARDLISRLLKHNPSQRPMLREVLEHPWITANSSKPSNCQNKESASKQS

TAO1,TAO3 = experiment: KiNativ cellular kinase profiling; details: A375 cells, 1 μM, 3 hours; TAO1,TAO3, labeling site Lys2
[4] = Hela cells, TNF-α stimulation, TR-FRET

Sequence of ZC2/TNIK (Q9UKE5 whole entry): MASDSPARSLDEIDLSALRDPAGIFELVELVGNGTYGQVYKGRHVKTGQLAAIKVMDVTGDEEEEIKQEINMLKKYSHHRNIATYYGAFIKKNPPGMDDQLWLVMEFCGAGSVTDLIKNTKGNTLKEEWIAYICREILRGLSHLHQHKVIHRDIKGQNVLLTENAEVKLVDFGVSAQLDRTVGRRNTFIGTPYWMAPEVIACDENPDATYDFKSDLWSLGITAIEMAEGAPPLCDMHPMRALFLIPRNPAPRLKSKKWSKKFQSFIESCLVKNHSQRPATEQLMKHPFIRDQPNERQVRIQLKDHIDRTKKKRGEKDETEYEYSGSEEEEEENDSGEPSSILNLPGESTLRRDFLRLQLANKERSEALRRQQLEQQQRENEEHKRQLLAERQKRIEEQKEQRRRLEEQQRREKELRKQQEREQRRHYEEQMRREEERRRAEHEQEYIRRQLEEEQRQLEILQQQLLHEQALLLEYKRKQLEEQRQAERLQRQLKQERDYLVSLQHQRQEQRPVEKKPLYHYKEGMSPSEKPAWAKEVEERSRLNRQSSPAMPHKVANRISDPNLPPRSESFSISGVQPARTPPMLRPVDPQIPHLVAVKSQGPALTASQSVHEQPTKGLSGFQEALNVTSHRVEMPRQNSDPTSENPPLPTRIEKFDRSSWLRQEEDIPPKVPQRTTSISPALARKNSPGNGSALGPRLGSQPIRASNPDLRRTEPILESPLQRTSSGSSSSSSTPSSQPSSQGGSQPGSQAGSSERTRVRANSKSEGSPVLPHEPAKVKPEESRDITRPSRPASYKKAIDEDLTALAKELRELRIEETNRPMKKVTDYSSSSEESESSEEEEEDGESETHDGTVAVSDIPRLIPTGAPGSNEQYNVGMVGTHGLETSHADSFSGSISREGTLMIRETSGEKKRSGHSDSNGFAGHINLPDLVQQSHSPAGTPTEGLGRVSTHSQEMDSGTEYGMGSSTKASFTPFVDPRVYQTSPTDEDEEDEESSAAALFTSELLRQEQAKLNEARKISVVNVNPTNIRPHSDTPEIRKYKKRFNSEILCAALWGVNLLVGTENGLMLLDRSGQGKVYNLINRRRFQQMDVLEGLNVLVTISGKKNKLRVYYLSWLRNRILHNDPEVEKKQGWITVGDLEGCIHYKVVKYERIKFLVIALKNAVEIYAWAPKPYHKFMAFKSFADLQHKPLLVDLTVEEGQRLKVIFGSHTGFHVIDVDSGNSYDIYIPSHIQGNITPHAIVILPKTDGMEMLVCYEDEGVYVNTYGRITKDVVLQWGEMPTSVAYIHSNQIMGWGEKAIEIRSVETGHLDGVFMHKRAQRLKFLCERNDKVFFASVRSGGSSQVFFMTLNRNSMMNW
Sequence of GSK3A (P49840 whole entry): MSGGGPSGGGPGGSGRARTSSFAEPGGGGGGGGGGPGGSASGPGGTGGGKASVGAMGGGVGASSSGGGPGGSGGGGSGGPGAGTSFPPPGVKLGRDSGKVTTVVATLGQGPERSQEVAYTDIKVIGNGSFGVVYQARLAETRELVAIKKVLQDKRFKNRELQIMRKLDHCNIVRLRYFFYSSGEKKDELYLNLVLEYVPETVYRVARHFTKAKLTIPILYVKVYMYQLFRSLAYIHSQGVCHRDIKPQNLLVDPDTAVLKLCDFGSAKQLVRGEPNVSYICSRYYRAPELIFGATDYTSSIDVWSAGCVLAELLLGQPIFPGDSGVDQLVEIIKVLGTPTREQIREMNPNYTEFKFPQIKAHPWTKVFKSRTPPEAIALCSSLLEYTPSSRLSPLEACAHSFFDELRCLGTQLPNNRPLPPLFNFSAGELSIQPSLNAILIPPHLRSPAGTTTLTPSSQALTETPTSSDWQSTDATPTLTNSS
Sequence of MARK2 (Q7KZI7 whole entry): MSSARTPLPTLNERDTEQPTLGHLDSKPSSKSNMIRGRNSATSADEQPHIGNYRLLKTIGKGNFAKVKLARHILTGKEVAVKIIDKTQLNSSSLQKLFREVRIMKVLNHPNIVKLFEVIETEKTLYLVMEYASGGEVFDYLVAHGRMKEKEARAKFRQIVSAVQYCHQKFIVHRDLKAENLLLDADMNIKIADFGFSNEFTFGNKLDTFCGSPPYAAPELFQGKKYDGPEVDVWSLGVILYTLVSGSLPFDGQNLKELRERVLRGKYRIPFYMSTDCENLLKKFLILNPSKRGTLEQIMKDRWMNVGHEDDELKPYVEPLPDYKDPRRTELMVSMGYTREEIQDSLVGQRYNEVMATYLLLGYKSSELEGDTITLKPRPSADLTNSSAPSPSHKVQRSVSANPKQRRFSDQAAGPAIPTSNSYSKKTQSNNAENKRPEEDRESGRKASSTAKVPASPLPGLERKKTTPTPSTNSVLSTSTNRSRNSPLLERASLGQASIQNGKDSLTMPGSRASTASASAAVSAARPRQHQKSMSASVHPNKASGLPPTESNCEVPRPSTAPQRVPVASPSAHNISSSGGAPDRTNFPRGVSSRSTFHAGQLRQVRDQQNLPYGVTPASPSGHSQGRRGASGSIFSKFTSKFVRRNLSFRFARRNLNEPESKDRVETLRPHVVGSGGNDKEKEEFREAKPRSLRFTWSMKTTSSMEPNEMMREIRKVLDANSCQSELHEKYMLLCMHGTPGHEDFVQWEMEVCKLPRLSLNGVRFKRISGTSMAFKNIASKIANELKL
Sequence of RAF1 (P04049 whole entry): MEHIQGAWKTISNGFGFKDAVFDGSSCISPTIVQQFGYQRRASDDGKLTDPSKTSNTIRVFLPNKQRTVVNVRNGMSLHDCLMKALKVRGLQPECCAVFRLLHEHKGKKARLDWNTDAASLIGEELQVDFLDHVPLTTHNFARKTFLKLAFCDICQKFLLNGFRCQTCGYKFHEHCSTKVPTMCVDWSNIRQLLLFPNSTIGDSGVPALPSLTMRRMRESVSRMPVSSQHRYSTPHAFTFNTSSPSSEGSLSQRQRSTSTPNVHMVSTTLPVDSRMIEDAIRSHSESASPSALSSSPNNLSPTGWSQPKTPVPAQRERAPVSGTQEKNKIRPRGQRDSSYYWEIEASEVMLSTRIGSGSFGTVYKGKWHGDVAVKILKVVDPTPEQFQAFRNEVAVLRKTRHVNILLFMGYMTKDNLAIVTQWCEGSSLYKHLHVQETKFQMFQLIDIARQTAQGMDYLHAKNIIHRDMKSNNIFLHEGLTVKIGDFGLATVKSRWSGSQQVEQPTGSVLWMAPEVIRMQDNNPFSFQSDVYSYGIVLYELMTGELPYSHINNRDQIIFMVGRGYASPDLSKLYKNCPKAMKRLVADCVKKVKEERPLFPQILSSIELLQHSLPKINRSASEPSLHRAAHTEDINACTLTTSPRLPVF
Sequence of BRAF (P15056 whole entry): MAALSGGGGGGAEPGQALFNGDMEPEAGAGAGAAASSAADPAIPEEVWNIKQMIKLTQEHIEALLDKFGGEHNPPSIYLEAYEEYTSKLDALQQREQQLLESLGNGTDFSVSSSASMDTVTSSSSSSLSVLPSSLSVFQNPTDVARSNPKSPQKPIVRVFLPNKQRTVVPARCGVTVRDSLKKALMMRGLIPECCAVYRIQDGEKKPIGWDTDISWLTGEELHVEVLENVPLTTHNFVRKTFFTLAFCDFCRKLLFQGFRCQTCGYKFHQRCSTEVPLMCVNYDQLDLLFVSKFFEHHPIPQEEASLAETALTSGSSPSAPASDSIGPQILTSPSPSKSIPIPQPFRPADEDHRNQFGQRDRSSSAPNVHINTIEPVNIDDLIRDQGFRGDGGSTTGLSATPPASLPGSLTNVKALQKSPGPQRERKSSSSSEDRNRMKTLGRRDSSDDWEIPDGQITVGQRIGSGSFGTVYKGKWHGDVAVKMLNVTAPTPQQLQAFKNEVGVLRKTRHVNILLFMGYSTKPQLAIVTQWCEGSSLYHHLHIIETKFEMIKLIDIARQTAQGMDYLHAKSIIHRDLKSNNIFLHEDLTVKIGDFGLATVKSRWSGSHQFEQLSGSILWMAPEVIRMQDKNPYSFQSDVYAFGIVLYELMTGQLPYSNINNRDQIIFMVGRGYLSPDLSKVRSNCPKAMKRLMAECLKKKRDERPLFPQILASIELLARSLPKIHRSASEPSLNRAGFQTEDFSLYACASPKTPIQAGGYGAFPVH
Sequence of MARK1 (Q9P0L2 whole entry): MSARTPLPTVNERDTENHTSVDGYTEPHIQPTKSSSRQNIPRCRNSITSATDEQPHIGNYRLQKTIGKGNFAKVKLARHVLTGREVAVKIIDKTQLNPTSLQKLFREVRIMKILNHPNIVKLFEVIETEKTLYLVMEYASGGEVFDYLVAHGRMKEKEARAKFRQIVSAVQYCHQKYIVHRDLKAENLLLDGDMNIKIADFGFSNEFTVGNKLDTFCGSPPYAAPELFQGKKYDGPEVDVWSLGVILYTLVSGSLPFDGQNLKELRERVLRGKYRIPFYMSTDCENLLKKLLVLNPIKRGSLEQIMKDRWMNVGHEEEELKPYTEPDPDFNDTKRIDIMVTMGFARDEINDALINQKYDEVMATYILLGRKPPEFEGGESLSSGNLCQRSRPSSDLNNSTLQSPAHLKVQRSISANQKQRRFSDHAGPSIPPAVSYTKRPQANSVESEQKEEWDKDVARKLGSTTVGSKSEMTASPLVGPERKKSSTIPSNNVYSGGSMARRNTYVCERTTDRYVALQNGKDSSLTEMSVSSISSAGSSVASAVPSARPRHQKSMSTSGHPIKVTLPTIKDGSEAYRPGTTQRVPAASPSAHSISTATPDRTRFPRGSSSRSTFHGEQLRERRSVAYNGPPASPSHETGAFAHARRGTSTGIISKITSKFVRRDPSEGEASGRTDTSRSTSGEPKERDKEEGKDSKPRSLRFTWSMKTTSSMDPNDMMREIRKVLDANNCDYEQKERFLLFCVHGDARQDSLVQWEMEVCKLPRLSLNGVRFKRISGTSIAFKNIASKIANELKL

Structure (SMILES) | EC50 ([1]; Homo sapiens, HeLa) | on-/off-pathway activity in cellular pathway profiling [2] | inhibition at 1 µM (PKD2) | Percent inhibition of kinase labeling by ATP-biotin (ZC2/TNIK,ZC3/MINK) | inhibition at 1 µM (BRAF) | Percent inhibition of kinase labeling by ATP-biotin [3] | Percent inhibition of kinase labeling by ATP-biotin (CK1d,CK1e) | Percent inhibition of kinase labeling by ATP-biotin (AurA,AurB,AurC) | inhibition at 1 µM (RAF1) | Percent inhibition of kinase labeling by ATP-biotin (ROCK1,ROCK2) | inhibition at 1 µM (MARK2) | inhibition at 1 µM (ROCK1) | inhibition at 1 µM (ZC2/TNIK) | inhibition at 1 µM (GSK3A) | inhibition at 1 µM (MARK1) | inhibition at 1 µM (AurA) | Percent inhibition of kinase labeling by ATP-biotin (TAO1,TAO3) | EC50 [1, 4] | Percent inhibition of kinase labeling by ATP-biotin (PKD2) | Percent inhibition of kinase labeling by ATP-biotin (BRAF) | other results
CN(C)C/C=C/C(=O)Nc1cccc(C(=O)Nc2ccc(Nc3nccc(-c4c(-c5ccccc5)nn5ccccc45)n3)cc2)c1 [JNK-IN-11] | 48 nM | off-pathway activity | 40.9% | 75.9% | 27.8% | 65.1% | 88.4% | 53.8% | 25.5% | −33.9% | 20.8% | -8.2% | > 80% | 40.7% | 18.6% | 68.2% | 34.1% |  |  |  | 
CN(C)C/C=C/C(=O)Nc1cccc(C(=O)Nc2ccc(Nc3nccc(-c4cccnc4)n3)cc2)c1 [JNK-IN-7] | 130 nM | only on-pathway activity | 13.6% | 31% | 7% | 8.3% | 8.4% | 19.1% | -7.3% | −21.5% | 23.6% | -11.9% | 20.9% | 20.4% | 7.9% | 20.9% | 13.1% |  |  |  | 
Cc1cc(NC(=O)c2cccc(NC(=O)/C=C/CN(C)C)c2)ccc1Nc1nccc(-c2cccnc2)n1 [JNK-IN-8] | 486 nM | only on-pathway activity | 4.9% | 45.1% | -23.7% | −11.3% | −21.8% | −11.3% | -41.4% | −17.1% | 9.6% | 10% | 9.9% | 10.6% | 8.9% | -8% | 2.9% |  |  |  | 
CN(C)C/C=C/C(=O)Nc1cccc(C(=O)Nc2ccc(Nc3nccc(/C(C#N)=C4\Nc5ccccc5S4)n3)cc2)c1 [JNK-IN-12] |  | only on-pathway activity |  | −36.2% |  | −25.5% | −75% | −20.9% |  | −91% |  |  |  |  |  |  | −10.8% | 605 nM | −79% | 6.2% | Percent inhibition of kinase labeling by ATP-biotin (RAF1): 8.6%; Percent inhibition of kinase labeling by ATP-biotin (MARK2): −41.1%; Percent inhibition of kinase labeling by ATP-biotin (ROCK1): −97%; Percent inhibition of kinase labeling by ATP-biotin (ZC2/TNIK): −8.9%; Percent inhibition of kinase labeling by ATP-biotin (GSK3A): −7.7%; Percent inhibition of kinase labeling by ATP-biotin (MARK1): −43.5%; Percent inhibition of kinase labeling by ATP-biotin (AurA): −23%
CCC(=O)Nc1cccc(C(=O)Nc2ccc(Nc3nccc(-c4cccnc4)n3)cc2)c1 [JNK-IN-6] |  |  |  | 52.8% |  | 8.8% | 32.4% | 4.9% |  | 11.6% |  |  |  |  |  |  | 35.8% | 6760 nM | 12% | 8.9% | Percent inhibition of kinase labeling by ATP-biotin (RAF1): −20.2%; Percent inhibition of kinase labeling by ATP-biotin (MARK2): 13.4%; Percent inhibition of kinase labeling by ATP-biotin (ROCK1): 24.4%; Percent inhibition of kinase labeling by ATP-biotin (ZC2/TNIK): −15.9%; Percent inhibition of kinase labeling by ATP-biotin (GSK3A): 6.8%; Percent inhibition of kinase labeling by ATP-biotin (MARK1): 23.9%; Percent inhibition of kinase labeling by ATP-biotin (AurA): 9.9%
